Results: ChEMBL document CHEMBL3860039, “Structure-Activity Relationship and Signaling of New Chimeric CXCR4 Agonists” (J Med Chem, 2016)

Assays:
Assay type in all cases: cell-based
[1] = biological target: T1, C-X-C chemokine receptor type 4 (Homo sapiens, UniProt P61073); experiment: Agonist activity at CXCR4 in human REH cells assessed as optimal concentration causing maximum induction of chemotaxis incubated for 3 hrs by transwell migration assay
How it was run: (§1)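 REH acute lymphoblastic B-cell leukaemia cells washed in RPMI; 100 000 cells in RPMI + 0.2% BSA seeded on top of 5 μm pore polycarbonate transwell, peptide dilutions in same medium in bottom chamber; 3 h, 37 °C, 5% CO2. Migrated cells in lower chamber counted by automated counter, expressed as % of seeded cells; peak = concentration giving maximal migration. Three experiments in triplicate.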

[2] = biological target: T1, C-X-C chemokine receptor type 4; experiment: Agonist activity at CXCR4 in human REH cells assessed as induction of chemotaxis incubated for 3 hrs by transwell migration assay; how it was run: as §1
[3] = biological target: T1, C-X-C chemokine receptor type 4; experiment: Agonist activity at HA-tagged human CXCR4 receptor expressed in HEK293 cells co-transfected with Galphai1-91-RlucII, Gbeta1, and GFP10-G-gamma1 incubated for 7 mins by Galpha1 protein activation-based BRET assay
How it was run: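 HEK293 cells (3 × 10^6 per 100 mm dish) co-transfected via polyethylenimine with HA-hCXCR4 plus Gαi1-91-RlucII, Gβ1, GFP10-Gγ1; replated at 24 h, 100 000 cells/well. At 48 h, washed in HBSS/0.1% BSA, exposed to ligand 10−12 to 10−5 M for 7 min, then coelenterazine-400A 5 μM final; BRET2 515/400 nm ratio. EC50 (Gαi dissociation) and Emax from three experiments in triplicate.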

[4] = biological target: T1, C-X-C chemokine receptor type 4; experiment: Displacement of [125I]-CXCL12 from HA-tagged human recombinant CXCR4 expressed in HEK293 cells incubated for 1 hr by gamma-radiation counting analysis

T1 sequence (P61073 whole entry): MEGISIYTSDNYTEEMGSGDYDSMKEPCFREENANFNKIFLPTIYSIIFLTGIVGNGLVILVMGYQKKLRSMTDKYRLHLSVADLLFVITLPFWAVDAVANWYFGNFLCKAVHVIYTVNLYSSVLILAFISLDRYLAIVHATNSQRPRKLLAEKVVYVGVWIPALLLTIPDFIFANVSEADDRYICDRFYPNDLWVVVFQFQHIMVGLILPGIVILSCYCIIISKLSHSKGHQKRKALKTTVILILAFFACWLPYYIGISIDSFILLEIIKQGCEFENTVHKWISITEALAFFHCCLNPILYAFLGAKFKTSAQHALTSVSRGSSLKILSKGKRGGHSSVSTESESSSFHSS

Row | Structure (SMILES) | Activity [1] [nM] | %max [2] [%] | EC50 [3] [nM] | Emax [3] [%] | IC50 [4] [nM]
1 | CC(C)C[C@H](NC(=O)[C@H](CO)NC(=O)[C@H](Cc1ccc2ccccc2c1)NC(=O)[C@@H]1CCCN1C(=O)[C@@H](N)CCCCN)C(=O)N[C@@H](CO)C(=O)N[C@@H](Cc1ccc(O)cc1)C(=O)N[C@@H](CCCNC(=N)N)C(=O)N[C@@H](CO)C(=O)N[C@@H](C)C(=O)NCCCC[C@H](NC(=O)[C@@H]1CSSC[C@H](NC(=O)[C@H](Cc2ccc3ccccc3c2)NC(=O)[C@H](CCCNC(=N)N)NC(=O)[C@@H](N)CCCNC(=N)N)C(=O)N[C@@H](Cc2ccc(O)cc2)C(=O)N[C@@H](CCCNC(=N)N)C(=O)N[C@@H](CCCCN)C(=O)N[C@H](CCCCN)C(=O)N2CCC[C@H]2C(=O)N[C@@H](Cc2ccc(O)cc2)C(=O)N[C@@H](CCCNC(=N)N)C(=O)N[C@@H](CCCNC(=N)N)C(=O)N1)C(=O)O | 10 | 47 | 152 | 43 | 64
2 | CC(C)C[C@H](NC(=O)[C@H](CO)NC(=O)[C@@H](NC(=O)[C@@H]1CCCN1C(=O)[C@@H](N)CCCCN)C(C)C)C(=O)N[C@@H](CO)C(=O)N[C@@H](Cc1ccc(C(=O)c2ccccc2)cc1)C(=O)N[C@@H](CCCNC(=N)N)C(=O)N[C@@H](CO)C(=O)N[C@@H](C)C(=O)NCCCC[C@H](NC(=O)[C@@H]1CSSC[C@H](NC(=O)[C@H](Cc2ccc3ccccc3c2)NC(=O)[C@H](CCCNC(=N)N)NC(=O)[C@@H](N)CCCNC(=N)N)C(=O)N[C@@H](Cc2ccc(O)cc2)C(=O)N[C@@H](CCCNC(=N)N)C(=O)N[C@@H](CCCCN)C(=O)N[C@H](CCCCN)C(=O)N2CCC[C@H]2C(=O)N[C@@H](Cc2ccc(O)cc2)C(=O)N[C@@H](CCCNC(=N)N)C(=O)N[C@@H](CCCNC(=N)N)C(=O)N1)C(=O)O | 10 | 69 | 76 | 90 | 34
3 | CC(C)C[C@H](NC(=O)[C@H](CO)NC(=O)[C@@H](NC(=O)[C@@H]1CCCN1C(=O)[C@@H](N)CCCCN)C(C)C)C(=O)N[C@@H](CO)C(=O)N[C@@H](Cc1ccc(N)cc1)C(=O)N[C@@H](CCCNC(=N)N)C(=O)N[C@@H](CO)C(=O)N[C@@H](C)C(=O)NCCCC[C@H](NC(=O)[C@@H]1CSSC[C@H](NC(=O)[C@H](Cc2ccc3ccccc3c2)NC(=O)[C@H](CCCNC(=N)N)NC(=O)[C@@H](N)CCCNC(=N)N)C(=O)N[C@@H](Cc2ccc(O)cc2)C(=O)N[C@@H](CCCNC(=N)N)C(=O)N[C@@H](CCCCN)C(=O)N[C@H](CCCCN)C(=O)N2CCC[C@H]2C(=O)N[C@@H](Cc2ccc(O)cc2)C(=O)N[C@@H](CCCNC(=N)N)C(=O)N[C@@H](CCCNC(=N)N)C(=O)N1)C(=O)O | 10 | 27 | 83 | 33 | 94
4 | CC(C)C[C@H](NC(=O)[C@H](CO)NC(=O)[C@@H](NC(=O)[C@@H]1CCCN1C(=O)[C@@H](N)CCCCN)C(C)C)C(=O)N[C@@H](CO)C(=O)N[C@@H](Cc1ccc(OCc2ccccc2)cc1)C(=O)N[C@@H](CCCNC(=N)N)C(=O)N[C@@H](CO)C(=O)N[C@@H](C)C(=O)NCCCC[C@H](NC(=O)[C@@H]1CSSC[C@H](NC(=O)[C@H](Cc2ccc3ccccc3c2)NC(=O)[C@H](CCCNC(=N)N)NC(=O)[C@@H](N)CCCNC(=N)N)C(=O)N[C@@H](Cc2ccc(O)cc2)C(=O)N[C@@H](CCCNC(=N)N)C(=O)N[C@@H](CCCCN)C(=O)N[C@H](CCCCN)C(=O)N2CCC[C@H]2C(=O)N[C@@H](Cc2ccc(O)cc2)C(=O)N[C@@H](CCCNC(=N)N)C(=O)N[C@@H](CCCNC(=N)N)C(=O)N1)C(=O)O | 100 | 76 | 138 | 79 | 102
5 | CC(C)C[C@H](NC(=O)[C@H](CO)NC(=O)[C@@H](NC(=O)[C@@H]1CCCN1C(=O)[C@@H](N)CCCCN)C(C)C)C(=O)N[C@@H](CO)C(=O)N[C@@H](Cc1ccc(O)cc1)C(=O)N[C@@H](CCCNC(=N)N)C(=O)N[C@@H](C)C(=O)N[C@@H](C)C(=O)NCCCC[C@H](NC(=O)[C@@H]1CSSC[C@H](NC(=O)[C@H](Cc2ccc3ccccc3c2)NC(=O)[C@H](CCCNC(=N)N)NC(=O)[C@@H](N)CCCNC(=N)N)C(=O)N[C@@H](Cc2ccc(O)cc2)C(=O)N[C@@H](CCCNC(=N)N)C(=O)N[C@@H](CCCCN)C(=O)N[C@H](CCCCN)C(=O)N2CCC[C@H]2C(=O)N[C@@H](Cc2ccc(O)cc2)C(=O)NC(CCCNC(=N)N)C(=O)N[C@@H](CCCNC(=N)N)C(=O)N1)C(=O)O (stereo not given in full) | 1000 | 19 | 111 | 21 | 137
6 | CC(C)C[C@H](NC(=O)[C@H](CO)NC(=O)[C@H](Cc1ccc2cc3ccccc3cc2c1)NC(=O)[C@@H]1CCCN1C(=O)[C@@H](N)CCCCN)C(=O)N[C@@H](CO)C(=O)N[C@@H](Cc1ccc(O)cc1)C(=O)N[C@@H](CCCNC(=N)N)C(=O)N[C@@H](CO)C(=O)N[C@@H](C)C(=O)NCCCC[C@H](NC(=O)[C@@H]1CSSC[C@H](NC(=O)[C@H](Cc2ccc3ccccc3c2)NC(=O)[C@H](CCCNC(=N)N)NC(=O)[C@@H](N)CCCNC(=N)N)C(=O)N[C@@H](Cc2ccc(O)cc2)C(=O)N[C@@H](CCCNC(=N)N)C(=O)N[C@@H](CCCCN)C(=O)N[C@H](CCCCN)C(=O)N2CCC[C@H]2C(=O)N[C@@H](Cc2ccc(O)cc2)C(=O)N[C@@H](CCCNC(=N)N)C(=O)N[C@@H](CCCNC(=N)N)C(=O)N1)C(=O)O | 10 | 75 | 81 | 68 | 48
7 | CC(C)C[C@H](NC(=O)[C@H](CO)NC(=O)[C@@H](NC(=O)[C@@H]1CCCN1C(=O)[C@@H](N)CCCCN)C(C)C)C(=O)N[C@@H](CO)C(=O)N[C@@H](Cc1ccc(I)cc1)C(=O)N[C@@H](CCCNC(=N)N)C(=O)N[C@@H](CO)C(=O)N[C@@H](C)C(=O)NCCCC[C@H](NC(=O)[C@@H]1CSSC[C@H](NC(=O)[C@H](Cc2ccc3ccccc3c2)NC(=O)[C@H](CCCNC(=N)N)NC(=O)[C@@H](N)CCCNC(=N)N)C(=O)N[C@@H](Cc2ccc(O)cc2)C(=O)N[C@@H](CCCNC(=N)N)C(=O)N[C@@H](CCCCN)C(=O)N[C@H](CCCCN)C(=O)N2CCC[C@H]2C(=O)N[C@@H](Cc2ccc(O)cc2)C(=O)N[C@@H](CCCNC(=N)N)C(=O)N[C@@H](CCCNC(=N)N)C(=O)N1)C(=O)O | 100 | 51 | 94 | 59 | 73

Now those with a lower EC50 [3], led by results:

Row | Activity [1] [nM] | %max [2] [%] | EC50 [3] [nM] | Emax [3] [%] | IC50 [4] [nM] | Structure (SMILES)
8 | 10 | 48 | 62 | 73 | 109 | CC(C)C[C@H](NC(=O)[C@H](CO)NC(=O)[C@@H](NC(=O)[C@@H]1CCCN1C(=O)[C@@H](N)CCCCN)C(C)C)C(=O)N[C@@H](CO)C(=O)N[C@@H](Cc1ccc([N+](=O)[O-])cc1)C(=O)N[C@@H](CCCNC(=N)N)C(=O)N[C@@H](CO)C(=O)N[C@@H](C)C(=O)NCCCC[C@H](NC(=O)[C@@H]1CSSC[C@H](NC(=O)[C@H](Cc2ccc3ccccc3c2)NC(=O)[C@H](CCCNC(=N)N)NC(=O)[C@@H](N)CCCNC(=N)N)C(=O)N[C@@H](Cc2ccc(O)cc2)C(=O)N[C@@H](CCCNC(=N)N)C(=O)N[C@@H](CCCCN)C(=O)N[C@H](CCCCN)C(=O)N2CCC[C@H]2C(=O)N[C@@H](Cc2ccc(O)cc2)C(=O)N[C@@H](CCCNC(=N)N)C(=O)N[C@@H](CCCNC(=N)N)C(=O)N1)C(=O)O
9 | 10 | 45 | 58 | 55 | 84 | CC(C)C[C@H](NC(=O)[C@H](CO)NC(=O)[C@@H](NC(=O)[C@@H]1CCCN1C(=O)[C@@H](N)CCCCN)C(C)C)C(=O)N[C@@H](CO)C(=O)N[C@@H](Cc1ccc(O)cc1)C(=O)N[C@@H](CCCNC(=N)N)C(=O)N[C@@H](CO)C(=O)N[C@@H](C)C(=O)NCCCC[C@H](NC(=O)[C@@H]1CSSC[C@H](NC(=O)[C@H](Cc2ccc3ccccc3c2)NC(=O)[C@H](CCCNC(=N)N)NC(=O)[C@@H](N)CCCNC(=N)N)C(=O)N[C@@H](Cc2ccc(O)cc2)C(=O)N[C@@H](CCCNC(=N)N)C(=O)N[C@@H](CCCCN)C(=O)N[C@H](CCCCN)C(=O)N2CCC[C@H]2C(=O)N[C@@H](Cc2ccc(O)cc2)C(=O)N[C@@H](CCCNC(=N)N)C(=O)N[C@@H](CCCNC(=N)N)C(=O)N1)C(=O)O
10 | 10 | 70 | 50 | 70 | 31 | CC(C)C[C@H](NC(=O)[C@H](CO)NC(=O)[C@H](C/C=C/c1ccccc1)NC(=O)[C@@H]1CCCN1C(=O)[C@@H](N)CCCCN)C(=O)N[C@@H](CO)C(=O)N[C@@H](Cc1ccc(O)cc1)C(=O)N[C@@H](CCCNC(=N)N)C(=O)N[C@@H](CO)C(=O)N[C@@H](C)C(=O)NCCCC[C@H](NC(=O)[C@@H]1CSSC[C@H](NC(=O)[C@H](Cc2ccc3ccccc3c2)NC(=O)[C@H](CCCNC(=N)N)NC(=O)[C@@H](N)CCCNC(=N)N)C(=O)N[C@@H](Cc2ccc(O)cc2)C(=O)N[C@@H](CCCNC(=N)N)C(=O)N[C@@H](CCCCN)C(=O)N[C@H](CCCCN)C(=O)N2CCC[C@H]2C(=O)N[C@@H](Cc2ccc(O)cc2)C(=O)N[C@@H](CCCNC(=N)N)C(=O)N[C@@H](CCCNC(=N)N)C(=O)N1)C(=O)O
